Test results: ChEMBL document CHEMBL5038630 (J Med Chem, 2022)
Active and inactive are the calls of the source. No cut-off for these calls is given here.

Key:
[1] = molecular target: Glutamate NMDA receptor; Grin1/Grin2a (Rattus norvegicus, UniProt P35439+Q00959); experiment: Agonist activity at rat GluN1/GluN2A NMDA receptor expressed in Xenopus oocytes measured after 4 days in presence of L-glutamte by two-electrode voltage-clamp recording assay; assay type: cell-based, Oocyte
Summary of the method: (§1)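 Rat GluN1 plus GluN2A or GluN2B cRNA (1:2) in Xenopus oocytes. TEVC at −40 mV, room temperature, 2–4 days post-injection. Bath: 90 mM NaCl, 1 mM KCl, 10 mM HEPES, 0.5 mM BaCl2, 0.01 mM EDTA, pH 7.4. Oocytes were BAPTA-injected before recording. Agonist applied with 300 μM L-Glu throughout. NR means <5% response at the stated concentration. 3–14 oocytes.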

[2] = molecular target: Glutamate NMDA receptor; Grin1/Grin2b (Rattus norvegicus, UniProt P35439+Q00960); experiment: Agonist activity at rat GluN1/GluN2B NMDA receptor expressed in Xenopus oocytes measured after 4 days in presence of L-glutamte by two-electrode voltage-clamp recording assay; assay type: cell-based, Oocyte; summary of the method: as §1
[3] = molecular target: Glutamate NMDA receptor; Grin1/Grin2c (Rattus norvegicus, UniProt P35439+Q00961); experiment: Agonist activity at rat GluN1/GluN2C NMDA receptor expressed in Xenopus oocytes measured after 4 days in presence of L-glutamte by two-electrode voltage-clamp recording assay; assay type: cell-based, Oocyte
Summary of the method: (§2)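 Xenopus oocytes were injected with rat GluN1 and GluN2C or GluN2D cRNA (1:2) and recorded by TEVC 2–4 days later at −40 mV, room temperature, pH 7.4 HEPES/NaCl/BaCl2 saline. Concentration-response with 300 μM L-Glu present. NR means <5% response at the concentration given. DMSO ≤0.5%. 3–14 oocytes.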

[4] = molecular target: Ionotropic glutamate receptor NMDA 1/2D (Rattus norvegicus, UniProt P35439+Q62645); experiment: Agonist activity at rat GluN1/GluN2D NMDA receptor expressed in Xenopus oocytes measured after 4 days in presence of L-glutamte by two-electrode voltage-clamp recording assay; assay type: cell-based, Oocyte; summary of the method: as §2
Oocyte [5] = experiment: Agonist activity at recombinant GluN1a/GluN2B NMDA receptor (unknown origin) expressed in Xenopus oocytes assessed as inhibition of glycine-induced activation of current measured at 10 uM after 4 days in presence of L-glutamte by two-electrode voltage-clamp recording assay; assay type: cell-based; settings: Homo sapiens, filed as agonist, time 4.0 day
Summary of the method: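 Oocytes expressing GluN1/2B were BAPTA-injected and held under two-electrode voltage clamp in continuous 300 μM L-Glu. […] Values are mean ± SEM from 12 oocytes.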

[6] = Binding affinity at recombinant GluN1a/GluN2B NMDA receptor (unknown origin) expressed in Xenopus oocytes measured after 4 days in presence of L-glutamte by two-electrode voltage-clamp recording assay; assay type: cell-based, Homo sapiens; settings: oocyte
Oocyte [7] = experiment: Agonist activity at mutant GluN1 F484A/T518 mutant//GluN3A NMDA receptor (unknown origin) expressed in Xenopus oocytes measured after 4 days in presence of glycine by two-electrode voltage-clamp recording assay; assay type: cell-based; settings: Homo sapiens, time 4.0 day
Oocyte [8] = experiment: Agonist activity at mutant GluN1 F484A/T518 mutant//GluN3B NMDA receptor (unknown origin) expressed in Xenopus oocytes measured after 4 days in presence of glycine by two-electrode voltage-clamp recording assay; assay type: cell-based; settings: Homo sapiens, time 4.0 day
[9] = Agonist activity at GluN1/GluN2A V783F mutant NMDA receptor (unknown origin) expressed in Xenopus oocytes measured after 4 days in presence of glycine by two-electrode voltage-clamp recording assay; assay type: cell-based; settings: Homo sapiens, Oocyte, 96 h
Summary of the method: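 Rat GluN1 and GluN2A cRNA (1:2) injected into Xenopus oocytes, which received 50 nL of 50 mM BAPTA 10–30 min before recording. TEVC done 2–4 days after injection at room temperature, −40 mV, in 90 mM NaCl, 1 mM KCl, 10 mM HEPES, 0.5 mM BaCl2, 0.01 mM EDTA, pH 7.4. Agonist applied with 300 μM L-Glu continuously present, DMSO <0.5%.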

Oocyte [10] = experiment: Agonist activity at wild type GluN1/GluN2A-V783L mutant NMDA receptor (unknown origin) expressed in Xenopus oocytes assessed as relative maximal efficacy measured at 10 uM after 4 days in presence of glycine by two-electrode voltage-clamp recording assay relative to glycine; assay type: cell-based; settings: Homo sapiens, time 4.0 day
Summary of the method: (§3)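 Oocytes expressing GluN1 with wild-type GluN2A or with the GluN2A-V783L or V783F mutant were BAPTA-injected and recorded by TEVC in continuous 300 μM L-Glu. […] Values are mean ± SEM from 3–8 oocytes, compared with wild type by two-way ANOVA with Tukey's test.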

Oocyte [11] = experiment: Agonist activity at wild type GluN1/ GluN2A-V783F mutant NMDA receptor (unknown origin) expressed in Xenopus oocytes assessed as relative maximal efficacy measured at 10 uM after 4 days in presence of glycine by two-electrode voltage-clamp recording assay relative to glycine; assay type: cell-based; settings: Homo sapiens, time 4.0 day; summary of the method: as §3
[12] = Agonist activity at wild type GluN1/GluN2A NMDA receptor (unknown origin) expressed in Xenopus oocytes measured after 4 days in presence of L-glutamate by two-electrode voltage-clamp recording assay; settings: Homo sapiens, Oocyte, 96 h
[13] = system: GluN1/GluN2A (Rattus norvegicus); experiment: Agonist activity at wild type GluN1/GluN2A NMDA receptor (rat) expressed in Xenopus oocytes assessed as relative maximal efficacy measured at 10 uM after 4 days in presence of glycine by two-electrode voltage-clamp recording assay relative to glycine; settings: filed as agonist, time 4.0 day

Sequence of Glutamate NMDA receptor; Grin1/Grin2b (Q00960 whole entry, other chains not shown): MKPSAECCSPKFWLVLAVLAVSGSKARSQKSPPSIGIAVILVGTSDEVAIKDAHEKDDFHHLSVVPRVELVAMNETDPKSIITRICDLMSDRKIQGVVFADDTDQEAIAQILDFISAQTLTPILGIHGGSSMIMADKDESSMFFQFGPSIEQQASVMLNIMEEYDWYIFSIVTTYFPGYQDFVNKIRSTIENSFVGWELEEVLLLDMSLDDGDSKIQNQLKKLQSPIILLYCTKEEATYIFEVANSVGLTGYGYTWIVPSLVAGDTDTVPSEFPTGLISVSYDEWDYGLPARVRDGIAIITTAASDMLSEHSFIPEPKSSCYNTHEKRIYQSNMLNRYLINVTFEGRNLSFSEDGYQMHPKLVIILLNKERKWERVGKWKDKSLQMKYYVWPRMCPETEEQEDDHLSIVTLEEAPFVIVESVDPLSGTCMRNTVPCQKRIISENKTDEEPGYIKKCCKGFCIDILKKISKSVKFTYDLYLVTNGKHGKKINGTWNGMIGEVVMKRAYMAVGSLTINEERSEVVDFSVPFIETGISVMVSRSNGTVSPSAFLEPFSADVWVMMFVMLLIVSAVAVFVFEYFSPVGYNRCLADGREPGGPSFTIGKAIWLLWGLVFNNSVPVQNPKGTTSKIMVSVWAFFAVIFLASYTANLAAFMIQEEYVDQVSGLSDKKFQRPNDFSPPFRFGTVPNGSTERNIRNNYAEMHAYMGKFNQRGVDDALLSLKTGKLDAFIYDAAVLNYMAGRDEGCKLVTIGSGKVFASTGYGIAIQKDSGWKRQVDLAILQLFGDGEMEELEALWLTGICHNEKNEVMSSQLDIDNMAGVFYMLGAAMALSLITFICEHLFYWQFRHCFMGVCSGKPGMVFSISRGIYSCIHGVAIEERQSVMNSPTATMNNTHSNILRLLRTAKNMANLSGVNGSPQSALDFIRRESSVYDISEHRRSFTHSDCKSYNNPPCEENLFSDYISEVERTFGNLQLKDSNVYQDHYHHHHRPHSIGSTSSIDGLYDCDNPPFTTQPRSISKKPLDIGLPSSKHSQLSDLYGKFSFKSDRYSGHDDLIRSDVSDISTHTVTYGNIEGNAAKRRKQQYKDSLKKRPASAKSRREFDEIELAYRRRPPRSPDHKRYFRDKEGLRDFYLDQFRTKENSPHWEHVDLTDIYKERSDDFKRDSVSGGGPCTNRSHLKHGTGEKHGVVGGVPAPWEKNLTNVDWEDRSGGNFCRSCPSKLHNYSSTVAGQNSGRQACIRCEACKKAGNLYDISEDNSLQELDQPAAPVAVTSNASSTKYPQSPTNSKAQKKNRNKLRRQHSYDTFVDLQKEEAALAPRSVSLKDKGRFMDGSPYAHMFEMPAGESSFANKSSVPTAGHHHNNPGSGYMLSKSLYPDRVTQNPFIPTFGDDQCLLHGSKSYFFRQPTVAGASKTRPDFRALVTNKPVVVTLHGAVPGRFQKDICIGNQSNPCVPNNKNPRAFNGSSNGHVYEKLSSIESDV
Sequence of Ionotropic glutamate receptor NMDA 1/2D (Q62645 whole entry, other chains not shown): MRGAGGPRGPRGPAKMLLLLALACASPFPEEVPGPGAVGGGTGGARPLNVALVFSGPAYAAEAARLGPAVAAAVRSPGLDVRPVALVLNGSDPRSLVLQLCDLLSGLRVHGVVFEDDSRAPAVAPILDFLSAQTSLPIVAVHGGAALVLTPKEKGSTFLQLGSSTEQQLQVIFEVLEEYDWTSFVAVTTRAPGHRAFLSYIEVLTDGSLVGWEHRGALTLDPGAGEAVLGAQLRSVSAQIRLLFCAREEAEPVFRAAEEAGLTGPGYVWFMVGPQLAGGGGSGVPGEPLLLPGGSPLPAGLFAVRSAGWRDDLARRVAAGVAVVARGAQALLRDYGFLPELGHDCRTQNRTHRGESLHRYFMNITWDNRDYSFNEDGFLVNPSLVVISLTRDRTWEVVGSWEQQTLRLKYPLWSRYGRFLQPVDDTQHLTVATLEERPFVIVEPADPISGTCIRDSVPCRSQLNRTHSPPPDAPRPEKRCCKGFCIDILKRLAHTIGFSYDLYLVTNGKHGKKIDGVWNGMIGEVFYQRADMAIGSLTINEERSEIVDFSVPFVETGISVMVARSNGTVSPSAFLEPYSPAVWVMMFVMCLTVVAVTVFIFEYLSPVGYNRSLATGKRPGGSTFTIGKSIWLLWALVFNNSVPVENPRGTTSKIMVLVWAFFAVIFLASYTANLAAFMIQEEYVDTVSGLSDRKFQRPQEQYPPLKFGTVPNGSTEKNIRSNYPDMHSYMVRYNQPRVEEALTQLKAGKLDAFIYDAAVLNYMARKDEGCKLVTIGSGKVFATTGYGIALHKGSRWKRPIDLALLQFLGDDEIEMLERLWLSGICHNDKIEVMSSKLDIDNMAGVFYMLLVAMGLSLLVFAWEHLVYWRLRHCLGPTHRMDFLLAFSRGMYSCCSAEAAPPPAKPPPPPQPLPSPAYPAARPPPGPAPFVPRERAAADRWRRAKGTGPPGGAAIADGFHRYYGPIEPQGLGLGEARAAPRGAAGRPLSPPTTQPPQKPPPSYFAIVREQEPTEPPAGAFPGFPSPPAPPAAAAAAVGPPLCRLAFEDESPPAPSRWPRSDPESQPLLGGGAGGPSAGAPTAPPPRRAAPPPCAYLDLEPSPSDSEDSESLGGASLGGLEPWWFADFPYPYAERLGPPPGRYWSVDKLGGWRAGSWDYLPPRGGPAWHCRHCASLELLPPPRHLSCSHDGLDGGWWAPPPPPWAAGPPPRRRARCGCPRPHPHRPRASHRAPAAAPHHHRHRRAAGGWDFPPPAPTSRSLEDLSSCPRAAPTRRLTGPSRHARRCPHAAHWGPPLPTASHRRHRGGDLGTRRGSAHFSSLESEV
Sequence of Glutamate NMDA receptor; Grin1/Grin2c (Q00961 whole entry, other chains not shown): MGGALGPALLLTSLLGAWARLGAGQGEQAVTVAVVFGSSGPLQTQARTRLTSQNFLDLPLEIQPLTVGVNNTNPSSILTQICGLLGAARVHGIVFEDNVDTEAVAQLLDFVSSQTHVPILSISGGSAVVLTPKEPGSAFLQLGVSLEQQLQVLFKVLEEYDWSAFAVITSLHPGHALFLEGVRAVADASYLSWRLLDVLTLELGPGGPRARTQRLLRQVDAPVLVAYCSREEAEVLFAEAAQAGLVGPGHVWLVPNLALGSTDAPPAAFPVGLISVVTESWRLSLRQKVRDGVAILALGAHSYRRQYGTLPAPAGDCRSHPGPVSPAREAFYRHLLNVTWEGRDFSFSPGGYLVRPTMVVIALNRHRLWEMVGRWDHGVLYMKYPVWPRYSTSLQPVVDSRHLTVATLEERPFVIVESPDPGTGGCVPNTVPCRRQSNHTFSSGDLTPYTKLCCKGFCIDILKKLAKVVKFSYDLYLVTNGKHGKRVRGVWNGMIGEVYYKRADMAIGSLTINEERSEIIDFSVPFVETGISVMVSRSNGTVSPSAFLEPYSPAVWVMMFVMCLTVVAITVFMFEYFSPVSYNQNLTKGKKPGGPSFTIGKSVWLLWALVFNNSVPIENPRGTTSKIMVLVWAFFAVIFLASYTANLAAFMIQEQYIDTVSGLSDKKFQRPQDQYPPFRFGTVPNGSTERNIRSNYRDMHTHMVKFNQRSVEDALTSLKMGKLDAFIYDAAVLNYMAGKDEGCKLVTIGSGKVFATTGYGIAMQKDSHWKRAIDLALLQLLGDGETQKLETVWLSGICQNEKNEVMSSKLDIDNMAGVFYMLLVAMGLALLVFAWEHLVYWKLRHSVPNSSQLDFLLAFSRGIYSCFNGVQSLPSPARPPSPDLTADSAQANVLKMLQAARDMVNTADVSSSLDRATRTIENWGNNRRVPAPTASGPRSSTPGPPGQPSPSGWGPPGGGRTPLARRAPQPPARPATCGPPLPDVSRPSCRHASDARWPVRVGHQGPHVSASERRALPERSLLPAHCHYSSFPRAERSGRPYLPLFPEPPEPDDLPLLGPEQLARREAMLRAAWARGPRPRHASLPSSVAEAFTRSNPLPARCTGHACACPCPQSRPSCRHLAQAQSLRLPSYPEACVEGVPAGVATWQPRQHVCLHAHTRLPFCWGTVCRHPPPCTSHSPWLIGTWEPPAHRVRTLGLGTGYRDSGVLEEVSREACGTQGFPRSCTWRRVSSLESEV

EC50 [1]: 93 nM | IC50 [2]: 10000 nM | EC50 [3]: 63 nM | EC50 [4]: 150 nM | inhibition (Oocyte [5]): 47% | Ki [6]: 100 nM | inhibition (Oocyte [7]): inactive | inhibition (Oocyte [8]): inactive | EC50 [9]: 410 nM | Rmax (Oocyte [10]): 30% | Rmax (Oocyte [11]): 9% | EC50 [12]: 110 nM | Rmax [13]: 45%
SMILES: CCc1ccccc1-c1ccc(C(=O)NC[C@@H](N)C(=O)O)o1
